In article PMC2248718 (The Journal of General Physiology, 2008):
Each block holds one compound with its values, some of them ahead of it.

What was measured:
[1] = target: SUR2A entire deletion (Δ948–962)/Kir6.2 KATP channels expressed in HEK293 cells (UniProt P70170+Q14654, DEL948-962); assay: Inside-out patch-clamp of entire ED deletion KATP channels; type: cell-based; conditions: glyburide 10 μM, monophasic response
[2] = target: wild-type SUR2A/Kir6.2 KATP channels expressed in HEK293 cells (UniProt P70170+Q14654); assay: Inside-out patch-clamp of recombinant wild-type KATP channels; type: cell-based; conditions: WT
[3] = tested on: SUR2A entire Q/N mutant/Kir6.2 KATP channels expressed in HEK293 cells; assay: Inside-out patch-clamp of entire Q/N mutant KATP channels; type: cell-based; conditions: glyburide 10 μM
[4] = target: wild-type SUR2A (NBD1) coexpressed with Kir6.2, HEK293 membranes (Mus musculus, UniProt P70170); assay: 8-azido-[γ-32P]ATP photoaffinity labeling, post-incubation with ADP, wild type; type: binding; conditions: WT; MgADP titration 0.05 to 1.0 mM
[5] = tested on: ED mutant SUR2A/Kir6.2 channels; assay: Inside-out patch-clamp of ED domain mutant KATP channels; type: cell-based; conditions: ED mutants; 300 μM MgADP, channels inhibited by 300 μM ATP
Outline: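 SUR2A (wild type or ED-mutated) was transiently cotransfected with Kir6.2 (5 μg:1 μg, plus 0.5 μg GFP reporter) into HEK293 cells grown in DMEM/10% FBS/2 mM glutamine, and recorded 48–72 h later. Inside-out patches at −60 mV, 32 ± 1°C. Pipette (mM): KCl 140, CaCl₂ 1, MgCl₂ 1, HEPES-KOH 5, pH 7.3. Bath (mM): KCl 140, MgCl₂ 1, EGTA 5, HEPES-KOH 5, pH 7.3, with nucleotides and drugs added.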

[6] = tested on: ED-mutated SUR2A (entire deletion and Q/N mutants) coexpressed with Kir6.2, HEK293 membranes; assay: 8-azido-[γ-32P]ATP photoaffinity labeling, post-incubation with ADP, ED mutants; type: binding; conditions: ED-mutated constructs; MgADP 0.05 to 1.0 mM

Glyburide-induced reduction in overall channel activity [1]: 21 ± 5%
Pattern of glyburide blockade in the presence of MgADP ([2]; glyburide 10 μM, 300 μM MgADP): both phases were blunted
Fast phase: instantaneous blockade, fraction of the channel population ([2]; glyburide 10 μM, no nucleotides): 59 ± 11%
Slow phase: gradual dissipation of channel activity ([2]; glyburide 10 μM, no nucleotides, within 2–3 min): 93 ± 3%
Structure (SMILES): COc1ccc(Cl)cc1C(=O)NCCc1ccc(S(=O)(=O)NC(=O)NC2CCCCC2)cc1 [glyburide]
Profile of glyburide inhibition in the presence of AMP-PNP ([2]; glyburide 10 μM, AMP-PNP 50 μM): indistinguishable from the effect of glyburide in the absence of nucleotides
Glyburide responsiveness compared with wild type [3]: reduced glyburide responsiveness

MgADP concentration at maximum increase of 8-azido-[γ-32P]ATP labeling [4]: 500 µM
Reversal of ATP-induced channel inhibition by MgADP ([2]; 300 μM MgADP, channels inhibited by 300 μM ATP): readily reversed
Structure (SMILES): Nc1ncnc2c1ncn2[C@@H]1O[C@H](COP(=O)([O-])OP(=O)([O-])O)[C@@H](O)[C@H]1O.[Mg+2] [MgADP]
Reversal of ATP-induced channel inhibition by MgADP [5]: unable to reverse such inhibition
Effect of MgADP on 8-azido-[γ-32P]ATP labeling [6]: did not affect labeling

Channel activity reversed by pinacidil against ATP inhibition ([2]; 50 μM pinacidil, 300 μM ATP, relative to activity in the absence of nucleotides): close to the maximum level
Structure (SMILES): CC(N/C(=N\C#N)Nc1ccncc1)C(C)(C)C (centres unmarked) [pinacidil]
